From ChEMBL document CHEMBL4118036, “α-Glucosidase Inhibitors from Salvia circinata” (J Nat Prod, 2017)
Active and inactive are the calls of the source. No cut-off for these calls is given here.

Columns and labels:
[1] = Inhibition of rat intestinal alpha-glucosidase using p-nitrophenyl-alpha-D-glucopyranoside as substrate pretreated for 10 mins followed by substrate addition measured after 30 mins
How it was run: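 Rat intestinal acetone powder (40 mg/mL in 100 mM PBS, pH 7) as enzyme source. Test agents were dissolved in PBS or MeOH–PBS (1:1), then preincubated with the enzyme for 10 min at 37 °C. p-Nitrophenyl-α-D-glucopyranoside was added (20 mM stock in PBS) and incubated for 30 min at 37 °C. Absorbance read at 405 nm; IC50 derived per earlier reports.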

Alpha-glucosidase = biological target: T1, Alpha-glucosidase (Blautia obeum, UniProt A0A173Z7B1); assay: Inhibition of recombinant Ruminococcus obeum ATCC 29174 alpha-glucosidase expressed in Escherichia coli BL21(DE3) using p-nitrophenyl-alpha-D-glucopyranoside as substrate pretreated for 10 mins followed by substrate addition measured after 3 hrs; design: species or system Blautia obeum ATCC 29174
T1 sequence (A0A173Z7B1 whole entry): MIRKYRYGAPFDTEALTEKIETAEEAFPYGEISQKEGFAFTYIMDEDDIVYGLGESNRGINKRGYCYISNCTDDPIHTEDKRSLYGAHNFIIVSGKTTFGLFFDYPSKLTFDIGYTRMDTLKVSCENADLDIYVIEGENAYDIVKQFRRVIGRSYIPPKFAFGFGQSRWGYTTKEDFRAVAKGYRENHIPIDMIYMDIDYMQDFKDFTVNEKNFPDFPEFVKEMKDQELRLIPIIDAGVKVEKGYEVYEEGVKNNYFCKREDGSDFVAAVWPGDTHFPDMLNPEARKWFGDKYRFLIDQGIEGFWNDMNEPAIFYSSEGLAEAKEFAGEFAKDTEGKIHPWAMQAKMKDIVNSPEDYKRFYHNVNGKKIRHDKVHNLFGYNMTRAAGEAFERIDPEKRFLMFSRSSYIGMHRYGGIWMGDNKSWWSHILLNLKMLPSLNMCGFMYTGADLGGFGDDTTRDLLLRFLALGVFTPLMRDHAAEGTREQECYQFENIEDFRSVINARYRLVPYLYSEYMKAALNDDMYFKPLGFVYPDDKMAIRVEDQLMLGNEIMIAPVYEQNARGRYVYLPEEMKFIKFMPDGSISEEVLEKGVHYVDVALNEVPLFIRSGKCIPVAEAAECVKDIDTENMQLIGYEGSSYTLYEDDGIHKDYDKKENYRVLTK
How it was run: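 Enzyme from E. coli BL21-DE3/pET12b grown in LB at 37 °C and induced with 0.5 mM IPTG for 8 h. Cells were sonicated in 50 mM bis-TRIS propane pH 8.0 and the lysate clarified. Enzyme (5.2 mg/mL) was preincubated with test agents for 10 min at 37 °C. pNP-α-glucoside was added (20 mM stock) and incubated for 3 h at 37 °C.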

Mus musculus [2] = assay: Antihyperglycemic activity in ig dosed ICR mouse assessed as reduction in postprandial blood glucose levels pretreated for 30 mins followed by oral sucrose challenge measured at 30 mins interval for 120 mins by OSTT; assay type: functional, organism-based
Mus musculus [3] = assay: Antihyperglycemic activity in ICR mouse assessed as reduction in postprandial blood glucose levels at 5 mg/kg, ig pretreated for 30 mins followed by oral sucrose challenge measured at 30 mins interval for 120 mins by OSTT; assay type: functional, organism-based
Rattus norvegicus = species on record: Rattus norvegicus; assay: Potency index, ratio of acarbose IC50 to test compound IC50 for rat intestinal alpha-glucosidase

| Compound | IC50 [1] [µM] | other results |
| --- | --- | --- |
| O=c1cc(-c2ccc(O)cc2)oc2cc(O[C@@H]3O[C@H](CO)[C@@H](O)[C@H](O)[C@H]3O)cc(O)c12 [APIGETRIN] | 200 | – |
| COc1cc2oc(-c3ccc(O)c(O)c3)cc(=O)c2c(O)c1O | 810 | IC50 (Alpha-glucosidase): 60 µM; Activity (Mus musculus [2]): Dose-dependent effect |
| CO[C@@H]1C=C(CC[C@]2(C)[C@H](C)CC[C@@]34COC(=O)C3=C[C@@H](O[C@@H]3O[C@H](CO)[C@@H](O)[C@H](O)[C@H]3O)C[C@@H]42)C(=O)O1 | > 10000 | – |
| C[C@@H]1CC[C@@]23COC(=O)C2=C[C@@H](O[C@@H]2O[C@H](CO)[C@@H](O)[C@H](O)[C@H]2O)C[C@@H]3[C@]1(C)CCc1ccoc1 | 500 | IC50 (Alpha-glucosidase): 400 µM; Activity (Mus musculus [2]): Dose-dependent effect |
| COC1OC(=O)C=C1CC[C@]1(C)[C@H](C)CC[C@@]23COC(=O)C2=C[C@@H](O[C@@H]2O[C@H](CO)[C@@H](O)[C@H](O)[C@H]2O)C[C@@H]31 (stereo partly specified) | > 10000 | – |

Further lines, with some results ahead:

| IC50 [1] [µM] | Compound | other results |
| --- | --- | --- |
| 100 | C[C@H]1O[C@H](O[C@H]2[C@H](O)[C@@H](O)[C@@H](O[C@H]3[C@H](O)[C@@H](O)C(O)O[C@@H]3CO)O[C@@H]2CO)[C@H](O)[C@@H](O)[C@@H]1N[C@H]1C=C(CO)[C@@H](O)[C@H](O)[C@H]1O (stereo partly specified) [ACARBOSE] | Activity (Mus musculus [3]): Active |
| > 10000 | C[C@@H]1CC[C@@]23COC(=O)C2=C[C@@H](O[C@@H]2O[C@H](CO)[C@@H](O)[C@H](O)[C@H]2O)C[C@@H]3[C@]1(C)CCC1=CCOC1=O | – |
| > 10000 | CC(=O)CC[C@]1(C)[C@H](C)CC[C@@]23COC(=O)C2=C[C@@H](O[C@@H]2O[C@H](CO)[C@@H](O)[C@H](O)[C@H]2O)C[C@@H]31 | – |
| 39 | COc1cc(-c2cc(=O)c3c(O)c(O)c(OC)cc3o2)ccc1Oc1ccc(-c2cc(=O)c3c(O)c(O)c(OC)cc3o2)cc1OC | Ratio IC50 (Rattus norvegicus): 2.5 |
| 1800 | COc1ccc(-c2cc(=O)c3c(O)c(O)c(OC)cc3o2)cc1OC | – |
